pIC50, pKi: −log10 of the molar value.
Tests used:
[1] = Inhibition of nuclear factor of activated T-cells (NFAT) mediated transcription of beta-galactosidase in J.NFATZ.1 cells; type: functional, cell-based, T-cell
Jurkat [2] = assay: Binding affinity was measured on jurkat cell membrane using [3H3C] as radioligand; type: functional, cell membranes, Homo sapiens
Jurkat [3] = assay: Inhibition of beta-galactosidase as expression in J.NFATZ.1 cells at 10 uM mediated by nuclear factor of activated T-cells transcription; type: functional
Jurkat [4] = assay: Binding affinity was measured on jurkat cell membrane using [3H3C] as radioligand.; type: functional, cell membranes, Homo sapiens
Jurkat [5] = assay: Concentration required to inhibit nuclear factor of activated T-cells mediated transcription of beta-galactosidases expression in J.NFATZ.1 cells; Not active; type: functional, cell-based
In short: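 J.NFATZ.1 cells, 1.25×10^5 per well, were stimulated with PMA (2 ng/mL final) and ionomycin (25 μM final) in the presence of compound (0.1% DMSO final). Incubation 5 h at 37 °C. Cells were lysed and incubated 1 h at 37 °C with 4-methylumbelliferyl β-D-galactoside (10 μg/mL final, pH 7.8). Fluorescence read at […]. IC50 obtained by four-parameter logistic fit.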

SMILES | pIC50 ([1]; T-cell) | also measured
CC(C)CCn1c(=O)n(C)c(=O)c2cn(Cc3cccc4ccccc34)cc21 | 6.09 | –
CC(C)Cn1c(=O)[nH]c(=O)c2cn(Cc3cccc4ccccc34)cc21 | 5.52 | –
CSc1c2c(=O)n(C)c(=O)n(CC(C)C)c2cn1Cc1cccc2ccccc12 | 7.05 | –
CC(C)Cn1c(=O)n(C)c(=O)c2cc(NCc3ccc(C(=O)O)cc3)ccc21 | – | Inhibition (Jurkat [3]): 30%
CC(C)Cn1c(=O)n(C)c(=O)c2cn(Cc3ccc(O)cc3)cc21 | 6.19 | –
CC(C)Cn1c(=O)n(C)c(=O)c2cc(NCc3ccccc3F)ccc21 | 5.88 | –
CC(C)Cn1c(=O)n(C)c(=O)c2cn(C3Cc4ccccc4C3)cc21 | 6.51 | pKi (Jurkat [2]): 8.32
CC(C)n1c(=O)n(C)c(=O)c2cn(Cc3cccc4ccccc34)cc21 | 7.67 | pKi (Jurkat [2]): 7.82
CC(C)Cn1c(=O)n(C)c(=O)c2cn(Cc3ccccc3Cl)cc21 | 6.59 | pKi (Jurkat [4]): 6.91
CC(C)Cn1c(=O)n(C)c(=O)c2ccc(OCc3ccccc3)cc21 | 5.69 | –
CNC(=O)CCCn1c(=O)c2cn(Cc3cccc4ccccc34)cc2n(CC(C)C)c1=O | – | IC50 (Jurkat [5]): Not Active
CCCCOc1ccc(Cn2cc3c(=O)n(C)c(=O)n(CC(C)C)c3c2)cc1 | 6.72 | –
COC(=O)c1ccc(CNc2ccc3c(c2)c(=O)n(C)c(=O)n3CC(C)C)cc1 | – | Inhibition (Jurkat [3]): 35%
CC(C)Cn1c(=O)n(C)c(=O)c2cc(NCc3ccc(C(C)(C)C)cc3)ccc21 | – | Inhibition (Jurkat [3]): 34%
CC(C)Cn1c(=O)n(C)c(=O)c2cn(C3CCc4ccccc43)cc21 (centres undefined) | 6.73 | –
COc1ccc(Cn2cc3c(c2CN2CCOCC2)c(=O)n(C)c(=O)n3CC(C)C)cc1 | 6.10 | pKi (Jurkat [2]): 6.50
CCC(C)n1c(=O)n(C)c(=O)c2cn(C3Cc4cccc5cccc3c45)cc21 (stereo in doubt; 5g4) | – | pIC50 ([1]; t-cell): 7.32
Cc1ccc(Cn2cc3c(=O)n(C)c(=O)n(CC(C)C)c3c2)cc1 | 6.49 | –
CC(C)Cn1c(=O)n(C)c(=O)c2cn(Cc3ccc(C(F)(F)F)cc3)cc21 | 5.89 | –
CC(C)Cn1c(=O)n(C)c(=O)c2cn([C@@H](C)c3ccccc3)cc21 | 5.89 | pKi (Jurkat [2]): 6.52
CCn1c(=O)c2cn(Cc3cccc4ccccc34)cc2n(CC(C)C)c1=O | 7.05 | –
CC(C)Cn1c(=O)n(C)c(=O)c2cc3c(cc21)O[C@](C)(c1ccccc1)O3 | 5.35 | –
CCC(C)n1c(=O)n(C)c(=O)c2cn(C3Cc4cccc5cccc3c45)cc21 (stereo in doubt; 5g) | – | pIC50 ([1]; t-cell): 8.27
CCC(C)n1c(=O)n(C)c(=O)c2cn(C3Cc4cccc5cccc3c45)cc21 (stereo in doubt; 5g3) | – | pIC50 ([1]; t-cell): 7.77
CC(C)Cn1c(=O)n(C)c(=O)c2ccc(NCc3ccccc3)cc21 | – | Inhibition (Jurkat [3]): 40%
COc1ccccc1Cn1cc2c(=O)n(C)c(=O)n(CC(C)C)c2c1 | 6.56 | pKi (Jurkat [4]): 6.77
COc1ccc(Cn2cc3c(=O)n(C)c(=O)n(CC(C)C)c3c2)cc1OC | 6.42 | –
CC(C)Cn1c(=O)n(C)c(=O)c2cn(Cc3ccc(O)c(I)c3)cc21 | 7.05 | –

The remaining compounds from weak to strong by pIC50 ([1]; T-cell), led by results:

pIC50 ([1]; T-cell) | SMILES | also measured
5.35 | CC(C)Cn1c(=O)n(C)c(=O)c2cc(NCc3ccccc3)ccc21 | –
5.39 | CC(C)Cn1c(=O)n(C)c(=O)c2cc(CCc3ccccc3)ccc21 | –
5.40 | CC(O)Cn1c(=O)n(C)c(=O)c2cn(Cc3cccc4ccccc34)cc21 (centres undefined) | pKi (Jurkat [2]): 6.16
5.60 | CC(C)Cn1c(=O)n(C)c(=O)c2cc(OCc3ccccc3)ccc21 | –
5.65 | CC(C)Cn1c(=O)n(C)c(=O)c2cc3c(cc21)O[C@H](c1ccccc1)O3 | –
5.84 | CC(C)Cn1c(=O)n(C)c(=O)c2cn(C(c3ccccc3)c3ccccc3)cc21 | –
5.92 | Cn1c(=O)c2cn(Cc3cccc4ccccc34)cc2n(CC2CCCCC2)c1=O | –
5.92 | CC(C)Cn1c(=O)n(C)c(=O)c2cn(Cc3cccc(Cl)c3Cl)cc21 | –
5.92 | CC(C)Cn1c(=O)n(C)c(=O)c2cn([C@H](C)c3ccccc3)cc21 | pKi (Jurkat [2]): 6.25
6.06 | CC(C)Cn1c(=O)n(C)c(=O)c2cn(Cc3ccccc3)cc21 | –
6.18 | CC(C)Cn1c(=O)[nH]c(=O)c2cn(C3Cc4cccc5cccc3c45)cc21 (centres undefined) | pKi (Jurkat [2]): 6.34
6.20 | CC(C)Cn1c(=O)n(C)c(=O)c2cn(Cc3ccccc3F)cc21 | –
6.36 | CCn1c(=O)n(C)c(=O)c2cn(Cc3cccc4ccccc34)cc21 | –
6.36 | CC(C)Cn1c(=O)n(C)c(=O)c2cn(Cc3ccc(Cl)cc3)cc21 | –
6.44 | COc1ccc(Cn2cc3c(c2SC)c(=O)n(C)c(=O)n3CC(C)C)cc1 | pKi (Jurkat [2]): 6.52
6.51 | COc1ccc(Cn2cc3c(=O)n(C)c(=O)n(CC(C)C)c3c2)c(OC)c1 | pKi (Jurkat [2]): 7.06
6.56 | COc1cccc(Cn2cc3c(=O)n(C)c(=O)n(CC(C)C)c3c2)c1 | –
6.59 | CSc1ccc(Cn2cc3c(=O)n(C)c(=O)n(CC(C)C)c3c2)cc1 | –
6.62 | COc1ccc(Cn2cc3c(=O)n(C)c(=O)n(CC(C)C)c3c2)cc1 | –
6.65 | COc1cccc(Cn2cc3c(=O)n(C)c(=O)n(CC(C)C)c3c2)c1OC | –
6.78 | COc1ccc(Cn2cc3c(=O)n(C)c(=O)n(CC(C)C)c3c2)cc1I | –
6.82 | Cc1c2c(cn1Cc1cccc3ccccc13)c(=O)n(C)c(=O)n2CC(C)C | –
6.85 | Cn1c(=O)c2cn(Cc3cccc4ccccc34)cc2n(CC2CC2)c1=O | –
7.12 | CC(C)Cn1c(=O)n(C)c(=O)c2cn(Cc3ccc4ccccc4c3)cc21 | pKi (Jurkat [4]): 7.53
7.59 | CC(C)Cn1c(=O)n(C)c(=O)c2cn(Cc3cccc4ccccc34)cc21 | pKi (Jurkat [4]): 7.64
8.10 | CC(C)Cn1c(=O)n(C)c(=O)c2cn(C3Cc4cccc5cccc3c45)cc21 (centres undefined) | –
8.22 | CC(C)Cn1c(=O)n(C)c(=O)c2c(SCCCO)n(Cc3cccc4ccccc34)cc21 | pKi (Jurkat [2]): 8.96
